Data taken from ChEMBL document CHEMBL2069228, “Antidiabetic compounds from Sarracenia purpurea used traditionally by the Eeyou Istchee Cree First Nation” (J Nat Prod, 2012).

Legend:
C2C12 [1] = test: Increase in glucose uptake in mouse C2C12 cells incubated for 18 hrs using [3H]-2-deoxy-D-glucose by liquid scintillation counting; format: functional, cell-based
Summary of the method: (§1)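 Differentiated confluent C2C12 myotubes were held 18 h in DMEM with 2% horse serum containing compound (6.25–100 μM; 0.1% DMSO vehicle control). Cells were equilibrated 30 min at 37 °C in Krebs phosphate buffer pH 7.4 with 5 mM glucose, rinsed glucose-free, then given 10 μM 2-deoxy-D-glucose plus 1 μCi/mL [3H]-2-deoxyglucose for 10 min at 37 °C. Cells were lysed in 0.1 M NaOH and counted by scintillation.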

C2C12 [2] = test: Increase in glucose uptake in mouse C2C12 cells incubated for 18 hrs using [3H]-2-deoxy-D-glucose by liquid scintillation counting relative to DMSO; format: functional; design: concentration or dose not given beside the values; summary of the method: as §1
[3] = biological target: T1, Glucose-6-phosphatase catalytic subunit 1 (Rattus norvegicus, UniProt P43428); test: Inhibition of glucose-6-phosphatase enzymatic activity in rat […] cells using G6P substrate incubated for 18 hrs by colorimetric assay; format: cell-based
T1 sequence (P43428 whole entry): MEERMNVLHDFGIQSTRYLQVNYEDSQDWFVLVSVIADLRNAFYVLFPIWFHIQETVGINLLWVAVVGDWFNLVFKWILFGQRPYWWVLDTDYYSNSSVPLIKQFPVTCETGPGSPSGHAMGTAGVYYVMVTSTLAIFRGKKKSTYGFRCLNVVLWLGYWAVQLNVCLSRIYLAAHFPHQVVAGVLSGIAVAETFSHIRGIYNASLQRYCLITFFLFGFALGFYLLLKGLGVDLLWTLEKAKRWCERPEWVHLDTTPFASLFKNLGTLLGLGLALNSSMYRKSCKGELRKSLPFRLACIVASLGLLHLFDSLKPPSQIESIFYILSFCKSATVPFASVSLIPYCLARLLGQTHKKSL
Summary of the method: (§2)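 H4IIE rat hepatoma cells at 90% confluence were treated 18 h with compound (1–100 μM; 0.1% DMSO control, 100 nM insulin reference). Cells were lysed in 15 mM phosphate buffer pH 6.5 with 0.05% Triton and 1.3 mM phenol, and lysate was incubated with 200 mM glucose-6-phosphate for 40 min at 37 °C. Glucose formed was read by glucose oxidase colorimetry at 505 nm and normalised to protein.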

[4] = biological target: T2, Glucose-6-phosphatase catalytic subunit 1 (Rattus norvegicus) (UniProt P43428); test: Inhibition of glucose-6-phosphatase enzymatic activity in rat […] cells at 50 uM using G6P substrate incubated for 18 hrs by colorimetric assay; format: cell-based; summary of the method: as §2
T2 sequence (whole entry): T1 sequence (P43428 whole entry)

[5] = Mus musculus, C2C12, read-out: EC50

| SMILES | EC50 (C2C12 [1]; [5]) | IC50 [3] | inhibition [4] | EC50 (C2C12 [1]; c2c12) | Efficacy (C2C12 [2]) |
| --- | --- | --- | --- | --- | --- |
| COC(=O)C1=CO[C@@H](O[C@H]2O[C@H](CO)[C@@H](O)[C@H](O)[C@H]2O)[C@@H]2[C@H](C)O[C@@H](OC)C[C@H]12 | 25.9 µM | – | – | – | 120% |
| COc1cc(-c2oc3cc(O)cc(O)c3c(=O)c2O[C@@H]2O[C@H](CO)[C@@H](O)[C@H](O)[C@H]2O)ccc1O | 18.5 µM | – | – | – | 150% |
| O=c1c(O[C@@H]2O[C@H](CO)[C@H](O)[C@H](O)[C@H]2O)c(-c2ccc(O)c(O)c2)oc2cc(O)cc(O)c12 [HYPEROSIDE] | 60.5 µM | – | – | – | 211% |

More lines, main results first:

| EC50 (C2C12 [1]; [5]) | IC50 [3] | inhibition [4] | EC50 (C2C12 [1]; c2c12) | SMILES | Efficacy (C2C12 [2]) |
| --- | --- | --- | --- | --- | --- |
| 25.6 µM | 391 µM | 19.6% | – | O=C1C[C@H](O[C@@H]2O[C@H](CO)[C@@H](O)[C@H](O)[C@H]2O)CO1 [GOODYEROSIDE] | 124% |
| 13.8 µM | – | – | – | O=C(/C=C/c1ccc(O)c(O)c1)OC[C@H]1O[C@@H](Oc2c(-c3ccc(O)cc3)oc3cc(O)cc(O)c3c2=O)[C@H](O)[C@@H](O)[C@@H]1O | 188% |
| – | 13.9 µM | 44% | Not Active | O=C(/C=C/c1ccc(O)c(O)c1)OC[C@H]1O[C@@H](O[C@@H]2COC(=O)C2)[C@H](O)[C@@H](O)[C@@H]1O | – |
